# Screening results as filed in PubChem BioAssay.
# Rows were chosen to be rich in hits. Some 3.1% of all compounds tested hit in one or more screens of this group.
# PAX8 reporter: lowers PAX8-driven luciferase in RMG-I cells; AID 652154; RMG-I TPO-luciferase reporter, SteadyGlo, 24 h; hit rate 1.2% among 360,000; inhibition, % at 12.6 µM;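 active means mean replicate inhibition at least 60% with every replicate also reaching 60%; inconclusive means only one of the two criteria is met; inactive means mean below 60% and not all replicates reaching 60%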;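 further: luciferase light reporting Pax8 driven TPO promoter activity; plate controls were median of neutral control wells for no effect and mitoxantrone controls for full effect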
# FN deposition inh: fibronectin deposition inhibition; AH1F fibroblasts, Alexa488-fibronectin deposition fluorescence, overnight; inhibition, % at 12.6 µM; hit rate 0.086% among 350,000;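 active means mean inhibition across replicates of 30% or more, regardless of how many single replicates reach that level; inconclusive means mean under 30% yet at least half of replicates reach 30%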;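 further: positive control wells lacked labelled fibronectin entirely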
#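 Material: AH1F fibroblasts assembling fluorescent fibronectin matrix; amount: 10000 AH1F cells/well; medium: DMEM, 2% serum; reagent: Alexa488-fibronectin, 24 nM final in well; dosing: single compound dose, delivered by pin transfer; incubation: 1 h adhesion, overnight exposure; detection: fluorescence after three HBSS washes, excitation 485 nm, emission 525 nm; measure: fibronectin deposition inhibition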
# PGC1a acetyl inh: PGC1a acetylation modulation, inhibitor mode; U2OS PGC1a acetylation, AlphaScreen anti-acetyl-lysine; with virally co-expressed GCN5 acetyltransferase; inhibition, % at 15.6 µM; hit rate 0.17% among 350,000;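 active means every replicate shows inhibition of at least 40%; inconclusive means mean inhibition at least 40% but some replicate below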;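 further: 0% = neutral control wells and 100% = positive control wells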
# EWS-Fli block: blocks EWS/Fli oncoprotein-driven transcription; inhibition, % at 12.6 µM; A673 NR0B1-luciferase reporter, viability-normalised; hit rate 0.67% among 350,000;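 active means mean inhibition of at least 50% after viability correction, with every replicate also passing that limit; inconclusive means mean reaches 50% but only one of two replicates passes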;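 further: firefly luciferase signal divided by Alamar Blue viability fluorescence both relative to DMSO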
# HIV Env fusion: inhibitors of HIV Env-mediated cell fusion | HeLa-JRFL Env/CEM21 cell fusion, luciferase | inhibition, % at 12.3 µM | AID 651610 | hit rate 1.1% among 360,000;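 active means mean replicate inhibition score of at least 50 and every replicate individually at or above 50; inconclusive means only one of the two criteria met; inactive means mean below 50 and not all replicates reaching 50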;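 further: 0% = plate neutral controls and 100% = maraviroc near 300 nM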
# FGF22 binding: FGF22 (human) thermal shift binding; recombinant FGF22 thermal shift, SYPRO orange fluorescence; percent of sucrose octasulfate shift, DMSO zero; activity (Tm shift, normalised), % at 9.99 µM; Q9HCT0; hit rate 1.5% among 340,000;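 active means mean Tm shift, scaled 0 neutral to 100 positive control, at about 1.3% or above, every replicate too, limit read from the data; inconclusive means no clear call, values can overlap the other calls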
# Target sequence (Q9HCT0 whole entry, looked up): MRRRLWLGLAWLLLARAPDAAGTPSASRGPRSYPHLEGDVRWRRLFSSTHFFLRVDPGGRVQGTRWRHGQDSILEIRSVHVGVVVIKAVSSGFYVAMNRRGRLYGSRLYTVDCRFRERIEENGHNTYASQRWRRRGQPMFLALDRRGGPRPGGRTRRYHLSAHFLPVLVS
# * hit, by the source's call; ? = inconclusive; / = no result shown; [ ] = dose if it differs, or a comment.
SMILES,PAX8 reporter,FN deposition inh,PGC1a acetyl inh,EWS-Fli block,HIV Env fusion,FGF22 binding
O=C(O)[C@]1(S(=O)(=O)c2ccccc2)C[C@@H]2ON=C(c3cccc(Br)c3)[C@@H]2C1,-5,-3,-11,4,-8,0
COc1ccc(N(C)S(=O)(=O)c2ccc(Cl)c(C(=O)NCCc3ccc(Cl)cc3)c2)cc1,-1,3,-25,5,8,43*
C[C@@H]1CCCCO[C@H](CN(C)Cc2ccncc2)[C@@H](C)CN([C@@H](C)CO)C(=O)c2cc(NS(=O)(=O)c3ccc(F)cc3)ccc2O1,12,-4,3,2,-63[16.7 µM],0
C[C@@H]1CN([C@H](C)CO)S(=O)(=O)c2ccc(C#Cc3ccc(F)cc3)cc2O[C@@H]1CN(C)C(=O)CN(C)C,/,15,-9,5,10[16.7 µM],-1
Cc1noc(N)c1C1(O)C(=O)N(C(C)C)c2ccccc21 (centres undefined),18,-1,0,1,6,43*
C[C@@H]1CN([C@H](C)CO)C(=O)c2cc(N(C)C)ccc2O[C@H]1CN(C)CC1CCCCC1,/,2,/,/,/,/
COC(=O)C1=CN(c2ccc(OC)cc2OC)C(N)=C(C#N)C1c1ccccc1F (centres undefined),22,/,/,53*,-172,0
C=C/C=C/[C@@H]1C(=C)CN2[C@H]1[C@H](Cc1ccccc1)OC(=O)[C@@H]2Cc1ccccc1,-4,/,-57,3,-16[16.7 µM],0
C[C@@H]1CN([C@H](C)CO)C(=O)c2cc(NC(=O)Nc3ccc(C(F)(F)F)cc3)ccc2O[C@@H](C)CCCCO[C@@H]1CN(C)C(=O)Cc1ccccc1,72*,/,/,-4,-6[16.7 µM],/
Cc1nc(NC(=S)Nc2ccccc2)sc1C,-162,-6,/,-13,-46,43*
O=C1CCCC/C1=N\Nc1ccc(OCc2ccccc2)cc1,-48,2,/,-65,-17,1.5*
CC1(c2ccccc2)NC(=O)N(N)C1=O (centres undefined),0,-13,-14,3,2,43*
CO[C@H]1CN(C)C(=O)c2cc(NC(=O)C3CC3)ccc2OC[C@H](C)N(C(=O)c2ccccn2)C[C@H]1C,/,-1,0,-1,/,/
COc1ccc(-c2cnc3c(c2)C(=O)N([C@@H](C)CO)C[C@H](C)[C@H](CN(C)C(=O)C2CC2)O3)cc1,/,/,-6,-1,3[16.7 µM],/
COc1ccccc1C(O)P(=O)(OC1CCCCC1)OC1CCCCC1 (centres undefined),13,0,-21,7,-1,0
O=C([C@H]1[C@H](CO)[C@H]2Cn3c(ccc(-c4ccccc4F)c3=O)[C@@H]1N2C(=O)C1CCC1)N1CCOCC1,/,/,/,3,/,0
CCOC(=O)Cc1cc(=O)n2[nH]c(-c3ccccc3)c(-c3ccccc3)c2n1,0,/,8,16,4,43*
O=C(COc1ccc(Cl)cc1)NCc1nnc(SCC(=O)N2CCCCCC2)o1,0,-6,/,18,-6,43*
C[C@H]1CN([C@@H](C)CO)C(=O)c2cc(NC(=O)NC3CCCCC3)ccc2O[C@@H]1CN(C)S(=O)(=O)c1ccccc1,3,-7,5,4,/,0
C[C@@H]1CN([C@H](C)CO)C(=O)c2cc(C#CC(C)(C)O)cnc2O[C@@H]1CN(C)Cc1cncnc1,/,-1,5,-6,4[16.7 µM],0
CN1CCN(C(=O)C[C@@H]2CC[C@H]3[C@@H](COC[C@@H](O)CN3CC3CCCC3)O2)CC1,-10,0,1,/,/,/
C[C@@H]1CCCCO[C@@H](CN(C)CC2CCCCC2)[C@H](C)CN([C@@H](C)CO)C(=O)c2cc(NS(=O)(=O)c3ccc(Cl)cc3)ccc2O1,12,/,-1,8,-57[16.7 µM],0
O=c1cc(-c2ccccc2)[nH]c2ccc(F)cc12,11,-4,-7,58*,-5,0
COc1cccc(CNc2ncc(C(=O)Nc3cc(OC)c(OC)c(OC)c3)c(C)n2)c1,33,18,-1,52*,0,0
COc1ccc(CN(C)C[C@@H]2OCCCC[C@@H](C)Oc3ccc(NC(=O)Nc4ccc(F)cc4)cc3C(=O)N([C@H](C)CO)C[C@H]2C)cc1,73*,/,-30,8,-33[16.7 µM],-1
SMILES,PAX8 reporter,FN deposition inh,PGC1a acetyl inh,EWS-Fli block,HIV Env fusion,FGF22 binding
CN1CCCCN2[C@H](CO)[C@H](c3ccc(Br)cc3)[C@@H]2C1,3,/,0,-8,/,0
C[C@@H]1CCCCO[C@@H](CN(C)C(=O)Nc2ccc(C(F)(F)F)cc2)[C@H](C)CN([C@@H](C)CO)C(=O)c2cc(NC(=O)Nc3ccc(F)cc3)ccc2O1,?,-19,-4,1,18[16.7 µM],0
CC1(C)CC(=O)C2=C(C1)N(c1ccc(F)cc1)C(=O)CC2c1ccsc1 (centres undefined),-1,11,-2,-1,21,0
COc1ccc(NC(=O)N(C)C[C@H]2OCCCC[C@H](C)Oc3ccc(NC(=O)Cc4ccccc4)cc3C(=O)N([C@H](C)CO)C[C@@H]2C)cc1,/,/,8,-13,-72[16.7 µM],0
Cc1ccc[n+](Cc2ccc([N+](=O)[O-])cc2)c1,-5,/,1,3,-8,0
CC1CN(C)C(C)C/C1=N/Oc1ccccc1[N+](=O)[O-] (centres undefined),-1,1,1,4,12,44*
COc1cc2nc(N3CCN(c4cc(C)ccc4C)CC3)nc(N)c2cc1OC,31,4,/,60*,-4,-1
C[C@@H]1CN([C@@H](C)CO)C(=O)c2cccc(NS(=O)(=O)c3ccc(F)cc3)c2O[C@H]1CN(C)C,-3,4,-7,9,/,0
COc1ccc(CCNC(=O)COc2cccc3c2OC(C)(C)C3)cc1OC,-16,0,0,3,3,0
Cc1ccc(S(=O)(=O)NCC(=O)OCC(=O)NCc2ccc3c(c2)OCO3)cc1,7,3,13,6,68*,0
C[C@@H]1CN([C@@H](C)CO)C(=O)c2cccc(NC(=O)c3ccncc3)c2O[C@H]1CN(C)Cc1ccc(C(F)(F)F)cc1,12,15,1,-8,36[16.7 µM],0
COCCNC(=O)c1ccccc1NC(=O)c1ccccc1N(C)S(=O)(=O)c1ccc(C)cc1,/,/,3,/,/,/
